Measurements published in ChEMBL document CHEMBL1146375, “Synthetic studies on novel benzimidazolopeptides with antimicrobial, cytotoxic and anthelmintic potential” (2007).
In brackets after ≈: the same amount, converted by molar mass.

Legend:
Pseudomonas aeruginosa [1] = test: Antibacterial activity against Pseudomonas aeruginosa NCIM 2034 after 18 hrs by disc diffusion method; format: functional
Method in brief: (§1)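 Modified Kirby-Bauer disc diffusion. Plates inoculated with spore suspension (about 6 × 10⁴ spores mL^-1). Sterile 6 mm paper discs carried test samples at 10 mg mL^-1; ciprofloxacin disc as reference, DMF disc as negative control. Plates held 18 h at 37 °C. Inhibition zone diameters (mm) averaged over triplicate sets.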

Candida albicans [2] = test: Antifungal activity against Candida albicans MUCC 29 after 48 hrs by disc diffusion method; format: functional
Method in brief: (§2)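 Agar well diffusion on plates inoculated with spore suspension in normal saline from cultures on Sabouraud's broth. Wells punched and loaded with test samples or griseofulvin at 10 mg mL^-1, with DMSO as negative control. Incubated 48 h at 37 °C.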

Microsporum audouinii [3] = test: Antifungal activity against Microsporum audouinii MUCC 545 after 48 hrs by tube dilution method; format: functional
Method in brief: (§3)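 Tube dilution MIC as for bacteria (seven concentrations, 200–3.1 […]), with DMSO in place of DMF. Tubes inoculated with fungal culture and incubated 48 h at 37 °C. MIC read from presence or absence of growth.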

Pontoscolex corethrurus [4] = test: Anthelmintic activity against Pontoscolex corethrurus ICARBC 408 assessed as mean death time; format: functional
Method in brief: (§4)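 Earthworms exposed to test suspensions at 2 mg mL−1, prepared by triturating compound with Tween 80 (0.5%) and distilled water, stirring 30 min, then diluting to 0.2% w/v. Mebendazole suspension was made the same way. Death was confirmed by moving worms into 50 °C warm water and looking for movement. Mean death time (min) taken from triplicate sets.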

Staphylococcus aureus [5] = test: Antibacterial activity against Staphylococcus aureus NCIM 2079 after 18 hrs by disc diffusion method; format: functional; method in brief: as §1
Microsporum audouinii [6] = test: Antifungal activity against Microsporum audouinii MUCC 545 after 48 hrs by disc diffusion method; format: functional; method in brief: as §2
Trichophyton benhamiae [7] = test: Antifungal activity against Trichophyton mentagrophytes MUCC 665 after 48 hrs by tube dilution method; format: functional, Arthroderma benhamiae; method in brief: as §3
Escherichia coli [8] = test: Antibacterial activity against Escherichia coli NCIM 2065 after 18 hrs by disc diffusion method; format: functional; method in brief: as §1
[9] = Anthelmintic activity against Megascoplex konkanensis ICARBC 211 assessed as mean paralyzing time; format: functional
Method in brief: (§5)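 Earthworms exposed to test suspensions at 2 mg mL^-1 (0.2% w/v), made by triturating compound with Tween 80 (0.5%) and distilled water, then mechanically stirred 30 min. Mebendazole suspension prepared alike as reference. Paralysis and death times recorded; death confirmed by no movement in 50 °C water. Means from triplicate sets.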

Escherichia coli [10] = test: Antibacterial activity against Escherichia coli NCIM 2065 after 18 hrs by tube dilution method; format: functional; conditions: NCIM 2065, 18 h
Eudrilus [11] = test: Anthelmintic activity against Eudrilus sp. assessed as mean paralyzing time; format: functional; method in brief: as §5
Trichophyton benhamiae [12] = test: Antifungal activity against Trichophyton mentagrophytes MUCC 665 after 48 hrs by disc diffusion method; format: functional, Arthroderma benhamiae; method in brief: as §2
Bacillus subtilis [13] = test: Antibacterial activity against Bacillus subtilis NCIM 2063 after 18 hrs by tube dilution method; format: functional; conditions: NCIM 2063, 18 h
Method in brief: (§6)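 Tube dilution MIC. Stock diluted in sterile broth to seven concentrations from 200 to 3.1 […]. Each tube inoculated with one loopful of test bacterium and incubated 18 h at 37 °C. MIC read from presence or absence of growth.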

Aspergillus niger = test: Antifungal activity against Aspergillus niger MUCC 177 after 48 hrs by disc diffusion method; format: functional; method in brief: as §2
Candida albicans [14] = test: Antifungal activity against Candida albicans MUCC 29 after 48 hrs by tube dilution method; format: functional; method in brief: as §3
[15] = Anthelmintic activity against Megascoplex konkanensis ICARBC 211 assessed as mean death time; format: functional; method in brief: as §5
Eudrilus [16] = test: Anthelmintic activity against Eudrilus sp. assessed as mean death time; format: functional; method in brief: as §4
Bacillus subtilis [17] = test: Antibacterial activity against Bacillus subtilis NCIM 2063 after 18 hrs by disc diffusion method; format: functional; method in brief: as §1
Pontoscolex corethrurus [18] = test: Anthelmintic activity against Pontoscolex corethrurus ICARBC 408 assessed as mean paralyzing time; format: functional; method in brief: as §5
Staphylococcus aureus [19] = test: Antibacterial activity against Staphylococcus aureus NCIM 2079 after 18 hrs by tube dilution method; format: functional; conditions: NCIM 2079, 18 h; method in brief: as §6
Pseudomonas aeruginosa [20] = test: Antibacterial activity against Pseudomonas aeruginosa NCIM 2034 after 18 hrs by tube dilution method; format: functional; conditions: NCIM 2034, 18 h; method in brief: as §6

SMILES | inhibition zone (IZ) (Pseudomonas aeruginosa [1]) [mm] | inhibition zone (IZ) (Candida albicans [2]) [mm] | MIC (Microsporum audouinii [3]) [µg/mL] | Time (Pontoscolex corethrurus [4]) [min] | inhibition zone (IZ) (Staphylococcus aureus [5]) [mm] | inhibition zone (IZ) (Microsporum audouinii [6]) [mm] | MIC (Trichophyton benhamiae [7]) [µg/mL] | inhibition zone (IZ) (Escherichia coli [8]) [mm] | TIME [9] [h] | MIC (Escherichia coli [10]) [µg/mL] | Time (Eudrilus [11]) [min] | inhibition zone (IZ) (Trichophyton benhamiae [12]) [mm] | MIC (Bacillus subtilis [13]) [µg/mL] | inhibition zone (IZ) (Aspergillus niger) [mm] | MIC (Candida albicans [14]) [µg/mL] | TIME [15] [h] | Time (Eudrilus [16]) [min] | inhibition zone (IZ) (Bacillus subtilis [17]) [mm] | Time (Pontoscolex corethrurus [18]) [min] | MIC (Staphylococcus aureus [19]) [µg/mL] | also measured
COC(=O)[C@@H]1CCCN1C(=O)[C@@H](NC(=O)[C@H](Cc1ccccc1)NC(=O)c1cc(I)c(-c2nc3cc(C)c(C)cc3[nH]2)c(I)c1)C(C)C | 22 | 16 | 12.5 (≈ 14.3 µM) | 50.22 | 12 | 10 | 6 (≈ 6.85 µM) | 16 | 0.454 | 25 (≈ 28.6 µM) | 29.24 | 12 | 6 (≈ 6.85 µM) | 14 | 6 (≈ 6.85 µM) | 0.672 | 45.34 | 16 | 33.64 | 25 (≈ 28.6 µM) | MIC (Pseudomonas aeruginosa [20]): 12.5 µg/mL (≈ 14.3 µM)
CC[C@H](C)[C@H](NC(=O)[C@H](CC(C)C)NC(=O)c1cc(-c2nc3cc(C)c(C)cc3[nH]2)ccc1O)C(=O)OC | 20 | 19 | 6 (≈ 11.5 µM) | 41.53 | 10 | 12 | 6 (≈ 11.5 µM) | 16 | 0.425 | 12.5 (≈ 23.9 µM) | 25.69 | 13 | 6 (≈ 11.5 µM) | 19 | 6 (≈ 11.5 µM) | 0.569 | 36.12 | 15 | 29.83 | 12.5 (≈ 23.9 µM) | MIC (Pseudomonas aeruginosa [20]): 6 µg/mL (≈ 11.5 µM)
COC(=O)CNC(=O)CNC(=O)c1cc(-c2nc3ccc([N+](=O)[O-])cc3[nH]2)ccc1O | 22 | 18 | 6 (≈ 14 µM) | 42.45 | 9 | 13 | 6 (≈ 14 µM) | 16 | 0.461 | 12.5 (≈ 29.2 µM) | 25.74 | 15 | 25 (≈ 58.5 µM) | 17 | 6 (≈ 14 µM) | 0.608 | 36.77 | 9 | 31.38 | 12.5 (≈ 29.2 µM) | MIC (Pseudomonas aeruginosa [20]): 6 µg/mL (≈ 14 µM)
COC(=O)[C@H](Cc1ccccc1)NC(=O)c1cc(-c2nc3cc(C)c(C)cc3[nH]2)ccc1O | 24 | 17 | 25 (≈ 56.4 µM) | 42.56 | 10 | 9 | 6 (≈ 13.5 µM) | 17 | 0.437 | 12.5 (≈ 28.2 µM) | 26.78 | 15 | 6 (≈ 13.5 µM) | 17 | 6 (≈ 13.5 µM) | 0.592 | 37.74 | 14 | 30.34 | 12.5 (≈ 28.2 µM) | MIC (Pseudomonas aeruginosa [20]): 6 µg/mL (≈ 13.5 µM)
COC(=O)[C@H](Cc1c[nH]c2ccccc12)NC(=O)c1cc(I)c(-c2nc3cc(C)c(C)cc3[nH]2)c(I)c1 | 25 | 18 | 12.5 (≈ 17.4 µM) | 29.29 | 12 | 9 | 6 (≈ 8.35 µM) | 19 | 0.217 | 12.5 (≈ 17.4 µM) | 13.5 | 12 | 6 (≈ 8.35 µM) | 19 | 6 (≈ 8.35 µM) | 0.371 | 24.02 | 16 | 17.1 | 12.5 (≈ 17.4 µM) | MIC (Pseudomonas aeruginosa [20]): 6 µg/mL (≈ 8.35 µM)
Cc1cc2nc(-c3c(I)cc(C(=O)N[C@@H](C)C(=O)N[C@@H](Cc4ccc(O)cc4)C(=O)NCC(=O)O)cc3I)[nH]c2cc1C | 23 | 16 | 12.5 (≈ 15.4 µM) | 47.45 | 13 | 9 | 12.5 (≈ 15.4 µM) | 18 | 0.454 | 12.5 (≈ 15.4 µM) | 26.25 | 15 | 6 (≈ 7.41 µM) | 15 | 6 (≈ 7.41 µM) | 0.676 | 45.22 | 16 | 35.42 | 12.5 (≈ 15.4 µM) | MIC (Pseudomonas aeruginosa [20]): 6 µg/mL (≈ 7.41 µM)
COC(=O)[C@H](C)NC(=O)[C@H](CCCNC(=N)N[N+](=O)[O-])NC(=O)c1cc(-c2nc3cc(C)c(C)cc3[nH]2)ccc1O | 22 | 19 | 6 (≈ 10.6 µM) | 32.65 | 11 | 11 | 6 (≈ 10.6 µM) | 17 | 0.279 | 12.5 (≈ 22 µM) | 17.35 | 10 | 6 (≈ 10.6 µM) | 18 | 12.5 (≈ 22 µM) | 0.423 | 28.54 | 15 | 20.38 | 12.5 (≈ 22 µM) | MIC (Pseudomonas aeruginosa [20]): 6 µg/mL (≈ 10.6 µM)
